Experimental data published in ChEMBL document CHEMBL3243954 (J Med Chem, 1979).

Assays:
Mus musculus [1] = experiment: Antimetrazol activity in iv dosed mouse assessed as inhibition of metrazol-induced tonic-extensor seizures administered 30 mins prior to metrazol challenge; type: functional
In short: (§1)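 Mice dosed iv with the ester in aqueous solution containing under 10% chremofor. Metrazol 125 mg/kg sc was given 30 or 60 min after the ester. ED50 is the dose preventing tonic-extensor seizures in 50% of mice, derived by probit analysis.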

Mus musculus [2] = species: Mus musculus; experiment: Ratio of ED50 for muscle relaxant activity in mouse to ED50 for antimetrazol activity in mouse measured after 60 mins
Mus musculus [3] = species: Mus musculus; experiment: Ratio of ED50 for muscle relaxant activity in mouse to ED50 for antimetrazol activity in mouse measured after 30 mins
Mus musculus [4] = experiment: Antimetrazol activity in iv dosed mouse assessed as inhibition of metrazol-induced tonic-extensor seizures administered 60 mins prior to metrazol challenge; type: functional; conditions: Mus musculus, iv; read-out: ED50; in short: as §1
Mus musculus [5] = experiment: Muscle relaxant activity in iv dosed mouse after 30 mins by rotarod test; type: ADME, organism-based; conditions: in vivo, 0.5 h
Mus musculus [6] = experiment: Muscle relaxant activity in iv dosed mouse after 60 mins by rotarod test; type: ADME, organism-based; conditions: in vivo, 1 h
[7] = Drug metabolism in mouse liver microsomes assessed as rate of esterase-mediated compound hydrolysis measured per mg of protein by pH stat based titrimetric analysis; type: ADME
[8] = (§2) Drug metabolism in mouse liver microsomes assessed as rate of esterase-mediated compound hydrolysis by pH stat based titrimetric analysis; type: ADME; conditions: microsomes
Brain [9] = experiment: Drug uptake albino mouse brain at 10 mg equivalent of oxazepam/kg, iv after 6 mins measured per gm of tissue by thin-layer chromatography; type: ADME, organism-based; conditions: in vivo, 0.1 h
Brain [10] = experiment: Drug uptake albino mouse brain at 10 mg equivalent of oxazepam/kg, iv after 3 mins measured per gm of tissue by thin-layer chromatography; type: ADME, organism-based; conditions: in vivo, 0.05 h
Brain [11] = experiment: Drug uptake albino mouse brain at 10 mg equivalent of oxazepam/kg, iv after 1 min measured per gm of tissue by thin-layer chromatography; type: ADME, organism-based; conditions: in vivo
Brain [12] = experiment: Drug uptake albino mouse brain at 10 mg equivalent of oxazepam/kg, iv after 40 mins measured per gm of tissue by thin-layer chromatography; type: ADME, organism-based; conditions: in vivo
Brain [13] = experiment: Drug uptake albino mouse brain at 10 mg equivalent of oxazepam/kg, iv after 12 mins measured per gm of tissue by thin-layer chromatography; type: ADME, organism-based; conditions: in vivo, 0.2 h
Brain [14] = experiment: Drug uptake albino mouse brain at 10 mg equivalent of oxazepam/kg, iv after 20 mins measured per gm of tissue by thin-layer chromatography; type: ADME, organism-based; conditions: in vivo
[15] = Retardation factor, Rm of the compound by thin-layer chromatography; type: physicochemical
Brain [16] = experiment: Drug uptake albino mouse brain at 5 mg equivalent of oxazepam/kg, iv after 120 mins measured per gm of tissue by thin-layer chromatography; type: ADME, organism-based; conditions: in vivo, 2 h
Brain [17] = experiment: Drug uptake albino mouse brain at 5 mg equivalent of oxazepam/kg, iv after 3 mins measured per gm of tissue by thin-layer chromatography; type: ADME, organism-based; conditions: in vivo, 0.05 h
Brain [18] = experiment: Drug uptake albino mouse brain at 5 mg equivalent of oxazepam/kg, iv after 60 mins measured per gm of tissue by thin-layer chromatography; type: ADME, organism-based; conditions: in vivo, 1 h
Brain [19] = experiment: Drug uptake albino mouse brain at 5 mg equivalent of oxazepam/kg, iv after 40 mins measured per gm of tissue by thin-layer chromatography; type: ADME, organism-based; conditions: in vivo
Brain [20] = experiment: Drug uptake albino mouse brain at 5 mg equivalent of oxazepam/kg, iv after 10 mins measured per gm of tissue by thin-layer chromatography; type: ADME, organism-based; conditions: in vivo
Brain [21] = experiment: Drug uptake albino mouse brain at 5 mg equivalent of oxazepam/kg, iv after 5 mins measured per gm of tissue by thin-layer chromatography; type: ADME, organism-based; conditions: in vivo
Brain [22] = experiment: Drug uptake albino mouse brain at 5 mg equivalent of oxazepam/kg, iv after 20 mins measured per gm of tissue by thin-layer chromatography; type: ADME, organism-based; conditions: in vivo
Brain [23] = experiment: Drug uptake albino mouse brain at 5 mg equivalent of oxazepam/kg, iv after 240 mins measured per gm of tissue by thin-layer chromatography; type: ADME, organism-based; conditions: in vivo, 4 h
Brain [24] = experiment: Drug uptake albino mouse brain at 10 mg equivalent of oxazepam/kg, iv after 30 mins measured per gm of tissue by thin-layer chromatography; type: ADME, organism-based; conditions: in vivo, 0.5 h
Brain [25] = experiment: Drug uptake albino mouse brain at 10 mg equivalent of oxazepam/kg, iv after 10 mins measured per gm of tissue by thin-layer chromatography; type: ADME, organism-based; conditions: in vivo
Brain [26] = experiment: Drug uptake albino mouse brain at 10 mg equivalent of oxazepam/kg, iv after 240 mins measured per gm of tissue by thin-layer chromatography; type: ADME, organism-based; conditions: in vivo, 4 h
Brain [27] = experiment: Drug uptake albino mouse brain at 10 mg equivalent of oxazepam/kg, iv after 60 mins measured per gm of tissue by thin-layer chromatography; type: ADME, organism-based; conditions: in vivo, 1 h
Brain [28] = experiment: Drug uptake albino mouse brain at 10 mg equivalent of oxazepam/kg, iv after 120 mins measured per gm of tissue by thin-layer chromatography; type: ADME, organism-based; conditions: in vivo, 2 h
Brain [29] = experiment: Drug uptake albino mouse brain at 10 mg equivalent of oxazepam/kg, iv after 5 mins measured per gm of tissue by thin-layer chromatography; type: ADME, organism-based; conditions: in vivo
esterase = experiment: as §2; type: ADME; conditions: liver microsomes
[30] = Mus musculus, iv, read-out: ED50

## CC(Cc1ccccc1)C(=O)OC1N=C(c2ccccc2)c2cc(Cl)ccc2NC1=O (racemic)
Mus musculus [1]
  ED50: 0.51 mg/kg
Mus musculus [2]
  Ratio ED50: 6.1
Mus musculus [3]
  Ratio ED50: 7.4
Mus musculus [4]
  ED50: 0.66 mg/kg
Mus musculus [5]
  ED50: 3.75 mg/kg
Mus musculus [6]
  ED50: 4.01 mg/kg
[7]
  Vmax: 2.4 nmol/min
[8]
  Km: 8.3 µM

## CCC(=O)OC1N=C(c2ccccc2)c2cc(Cl)ccc2N[14C]1=O (stereo not drawn)
Brain [9]
  Drug uptake: 24.2 nmol
Brain [10]
  Drug uptake: 17.5 nmol
Brain [11]
  Drug uptake: 12.6 nmol
Brain [12]
  Drug uptake: 33 nmol
Brain [13]
  Drug uptake: 30.8 nmol
Brain [14]
  Drug uptake: 41.7 nmol
[15]
  Rm: -0.03

## O=C1Nc2ccc(Cl)cc2C(c2ccccc2)=NC1O (stereo not drawn) [OXAZEPAM]
Mus musculus [1]; [30]
  ED50: 0.18 mg/kg
Mus musculus [4]
  ED50: 0.39 mg/kg

## CC(Cc1ccccc1)C(=O)OC1N=C(c2ccccc2)c2cc(Cl)ccc2N[14C]1=O (stereo in doubt; [14C]-11)
Brain [16]
  Drug uptake: 11.7 nmol
Brain [17]
  Drug uptake: 2.1 nmol
Brain [18]
  Drug uptake: 12.8 nmol
Brain [19]
  Drug uptake: 10.8 nmol
Brain [20]
  Drug uptake: 5.6 nmol
Brain [21]
  Drug uptake: 2.6 nmol
Brain [22]
  Drug uptake: 7.7 nmol
Brain [23]
  Drug uptake: 7.2 nmol

## CC(=O)OC1N=C(c2ccccc2)c2cc(Cl)ccc2NC1=O (stereo not drawn)
Mus musculus [1]; [30]
  ED50: 0.38 mg/kg
Mus musculus [2]
  Ratio ED50: 3.6
Mus musculus [3]
  Ratio ED50: 2.6
Mus musculus [4]
  ED50: 0.33 mg/kg
Mus musculus [5]
  ED50: 0.97 mg/kg
Mus musculus [6]
  ED50: 1.2 mg/kg
[7]
  Vmax: 323 nmol/min

## CC(=O)OC1N=C(c2ccccc2)c2cc(Cl)ccc2N[14C]1=O (stereo not drawn)
Brain [24]
  Drug uptake: 40.3 nmol
Brain [10]
  Drug uptake: 39.4 nmol
Brain [25]
  Drug uptake: 59.5 nmol
Brain [11]
  Drug uptake: 29.9 nmol
Brain [26]
  Drug uptake: 11 nmol
Brain [27]
  Drug uptake: 46.6 nmol
Brain [14]
  Drug uptake: 49.2 nmol
Brain [28]
  Drug uptake: 33 nmol
[15]
  Rm: -0.15
Brain [29]
  Drug uptake: 47.5 nmol

## O=C(CCc1ccccc1)OC1N=C(c2ccccc2)c2cc(Cl)ccc2NC1=O (stereo not drawn)
Mus musculus [1]; [30]
  ED50: 0.44 mg/kg
Mus musculus [2]
  Ratio ED50: 11.5
Mus musculus [3]
  Ratio ED50: 5.8
Mus musculus [4]
  ED50: 0.31 mg/kg
Mus musculus [5]
  ED50: 2.57 mg/kg
Mus musculus [6]
  ED50: 3.56 mg/kg
[7]
  Vmax: 7.9 nmol/min
esterase
  Km: 9.7 µM

## CCC(CC)C(=O)OC1N=C(c2ccccc2)c2cc(Cl)ccc2NC1=O (stereo not drawn)
Mus musculus [1]; [30]
  ED50: 0.28 mg/kg
Mus musculus [2]
  Ratio ED50: 10.4
Mus musculus [3]
  Ratio ED50: 10
Mus musculus [4]
  ED50: 0.33 mg/kg
Mus musculus [5]
  ED50: 2.8 mg/kg
Mus musculus [6]
  ED50: 3.42 mg/kg
[7]
  Vmax: 1.4 nmol/min

## O=C(CCCc1ccccc1)OC1N=C(c2ccccc2)c2cc(Cl)ccc2NC1=O (stereo not drawn)
[7]
  Vmax: 1.5 nmol/min
esterase
  Km: 9.5 µM

## CCC(=O)OC1N=C(c2ccccc2)c2cc(Cl)ccc2NC1=O (stereo not drawn)
Mus musculus [1]; [30]
  ED50: 0.13 mg/kg
Mus musculus [2]
  Ratio ED50: 13.8
Mus musculus [3]
  Ratio ED50: 34.2
Mus musculus [4]
  ED50: 0.32 mg/kg
Mus musculus [5]
  ED50: 4.45 mg/kg
Mus musculus [6]
  ED50: 4.4 mg/kg
[7]
  Vmax: 139 nmol/min

## CCCC(=O)OC1N=C(c2ccccc2)c2cc(Cl)ccc2NC1=O (stereo not drawn)
Mus musculus [1]; [30]
  ED50: 0.29 mg/kg
Mus musculus [2]
  Ratio ED50: 10.3
Mus musculus [3]
  Ratio ED50: 9.1
Mus musculus [4]
  ED50: 0.32 mg/kg
Mus musculus [5]
  ED50: 2.64 mg/kg
Mus musculus [6]
  ED50: 3.28 mg/kg
[7]
  Vmax: 88 nmol/min
